Source: PubChem BioAssay
Shown are actives, neighbours in structure and some others; about 3.9% of the full set was active somewhere.
CHOP UPR activ = activators of apoptotic arm of unfolded protein response (CHOP) | CHO-CHOP luciferase reporter, UPR activation, luminescence; percent of tunicamycin response over DMSO baseline | activation, % at 10 µM | actives 0.34% (n = 330,000);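 active = at 10 µM dose, activation of 40% or more, normalized to positive control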
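Test system: CHO-CHOP cells, stable luciferase reporter of PERK-eIF2a-CHOP signalling | Quantity: 500 CHO-CHOP cells per well | Buffer or medium: F12 plus 10% serum | Compound dosing: 10 µM single point, 0.5% DMSO | Schedule: 6 h compound treatment, 37 °C | Signal: Luciferase luminescence | Control set: Tunicamycin high control, DMSO low control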
tim10-1 inh = tim10-1 yeast growth inhibition; S. cerevisiae tim10-1 ts strain growth, BacTiter-Glo, 24 h; inhibition, % at 20 µM; actives 2.2% (n = 330,000);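 active = inhibition of at least 40%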;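 also: mutant grown at 25 °C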
TIM10 inh = TIM10 yeast growth inhibition; S. cerevisiae TIM10 strain growth, BacTiter-Glo luminescence, 24 h; inhibition, % at 10 µM; actives 1.4% (n = 330,000);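 active = inhibition of 40% or more at the single tested concentration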;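 also: wild-type TIM10 isogenic control strain grown at permissive 25 °C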
UPR XBP1 act = activators of adaptive arm of unfolded protein response (XBP1); CHO-XBP1 luciferase reporter, IRE1-XBP1 UPR activation, luminescence; percent of tunicamycin response, DMSO as zero; activation, % at 20 µM; actives 0.33% (n = 330,000); AID 463104;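 active = versus positive control, 20 µM dose yields 30% or more activation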
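Material: CHO cell line with stable XBP1 luciferase reporter; schedule: 16-18 h cell attachment at 37 °C, then 6 h compound exposure; signal: glow luminescence from Steady-Glo reagent; medium: serum-containing F12 medium, 10% FBS; benchmarks: tunicamycin 10 µg/mL and vehicle-only wells; read-out: percent activation relative to tunicamycin reference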
tim23-1 inh = inhibits growth of tim23-1 mutant yeast | inhibition, % at 20 µM | S. cerevisiae tim23-1 growth, BacTiter-Glo luminescence, 24 h | actives 1.3% (n = 330,000) | AID 463212;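 active = growth inhibition of the mutant yeast at or above 50%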;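 also: temperature-sensitive mutant grown at 25 °C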
tim10-1 confirm = tim10-1 yeast growth inhibition, confirmed; shares compounds with tim10-1 inh; S. cerevisiae tim10-1 ts strain growth, BacTiter-Glo, 24 h; inhibition, % at 20 µM; actives 56% (n = 7,400); AID 463213;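 active = inhibition of yeast growth at or above a set limit in either of two repeat tests at 20 µM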;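 also: tim10-1 mutant grown at permissive 25 °C to find synthetic lethal compounds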
TIM10 conf = confirmation of TIM10 yeast growth inhibitors; shares compounds with TIM10 inh; S. cerevisiae tim10 strain growth, BacTiter-Glo luminescence, 24 h; inhibition, % at 10 µM; actives 63% (n = 4,600);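 active = inhibition of yeast growth at or above a set limit in either of two replicates at 10 µM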; also: this counterscreen used the strain with wild-type TIM10
Each line names hits and unclear results; the compound was inactive in the other large screens (follow-up assays come after a bar, where shown).

O=C(CCNc1ccc(Cc2ccncc2)cc1)c1ccc([N+](=O)[O-])cc1	tim10-1 inh 49.3, TIM10 inh 62.0 | tim10-1 confirm 37.2 | TIM10 conf 41.2
O=C(COC(=O)c1ccc(O)cc1O)Nc1ncc(Cl)cc1Cl	none
Cc1ccc(Nc2nc(N)nc(CSc3nc4ccccc4s3)n2)cc1	tim10-1 inh 46.8, TIM10 inh 47.4 | tim10-1 confirm inactive | TIM10 conf inactive
Cc1ccsc1/C=C1/C(=O)NN(c2ccccc2)C1=O	none
O=C(CN1CCN(S(=O)(=O)c2ccc3ccccc3c2)CC1)Nc1ccc2c(c1)CCC2	tim10-1 inh 44, TIM10 inh 53 | tim10-1 confirm 46 | TIM10 conf inactive
O=[N+]([O-])c1ccc(/C=N/n2cnc3ccccc32)s1	tim10-1 inh 48.5, TIM10 inh 79.4 | tim10-1 confirm 57.4 | TIM10 conf 89.8
O=C(Cn1cncn1)N/N=C/c1ccc(Cl)cc1	none
C=CCN(CC=C)S(=O)(=O)c1ccc(NC(=O)COc2ccccc2OC)cc1	tim10-1 inh 45, TIM10 inh 42 | tim10-1 confirm 32 | TIM10 conf inactive
O=C(CCc1ccc(Oc2cc([N+](=O)[O-])cc([N+](=O)[O-])c2)cc1)N1CCCCC1	tim10-1 inh 57.3, TIM10 inh 53.7 | tim10-1 confirm 35.0 | TIM10 conf 48.3
O=C(CSCC(=O)OCn1nnc2ccccc2c1=O)Nc1ccc(Cl)cc1	tim10-1 inh 62, TIM10 inh 51 | tim10-1 confirm 55 | TIM10 conf inactive
N#Cc1ccsc1NC(=O)C1CCCN1S(=O)(=O)c1cccs1 (stereo not drawn)	none
Cc1ccc(-c2csc(-c3c[nH]c4ccccc34)n2)c(C)c1	tim10-1 inh 41, TIM10 inh 43 | tim10-1 confirm 39 | TIM10 conf 48
Cc1ccccc1NC1=NC(=S)N(c2ccccc2)C12CCCCC2	tim10-1 inh 54, TIM10 inh 50 | tim10-1 confirm 46 | TIM10 conf inactive
CCc1cccc2c(C(=O)COC(=O)c3ccc([N+](=O)[O-])s3)c[nH]c12	tim10-1 inh 63.5, TIM10 inh 73.8 | tim10-1 confirm inactive | TIM10 conf 75.7
O=C(/C=C/c1ccco1)NC(=S)Nc1ccccc1N1CCCC1	none
O=C(NCc1nnc(SCC(=O)N2CCCC2)o1)c1ccccc1	none
Cc1cc(C)nc(N(C#N)Cc2ccccc2)n1	none
CC1CCN(C(=S)c2cn(Cc3ccccc3F)c3ccccc23)CC1	tim10-1 inh 43.0, TIM10 inh 41.7 | tim10-1 confirm 31.5 | TIM10 conf inactive
Cc1cccc[n+]1CCCCCCCCCC[n+]1ccccc1C	tim10-1 inh 51.5, TIM10 inh 45.6 | tim10-1 confirm 70.3 | TIM10 conf 47.2
COc1ccc(C(=O)NCCCNC(=O)c2ccccn2)cc1	none
Cc1nc(Nc2ccc(Cl)c(Cl)c2)sc1C(=O)Nc1ccccc1	tim10-1 inh 59, TIM10 inh 53 | tim10-1 confirm 32 | TIM10 conf 69
CCOC(=O)Cc1csc(Nc2ccc(Cl)cc2)n1	tim10-1 inh 52, TIM10 inh 48 | tim10-1 confirm 41 | TIM10 conf 36
O=C(OCC(=O)N1CCCc2ccccc21)c1ccc(Br)o1	none
O=C(C1CCN(S(=O)(=O)c2ccccc2F)CC1)N1CCN(Cc2ccc3c(c2)OCO3)CC1	none
COc1ccc(C(=O)N/N=C/c2ccc(OC)c(COc3ccc(F)cc3)c2)cc1	none
Cc1ccc2cc(C#N)c(N3CCCN(C(=S)NCCCN(C)C)CC3)nc2c1	none
CCCCNC(=O)C(=O)N/N=C/c1ccc(OCC(=O)Nc2cccc(OC)c2)c(OC)c1	none
O=C(Nc1ccc(S(=O)(=O)N2CCOCC2)cc1)c1cccs1	none
O=C(CN(C(=O)C1CSC(=O)C1)c1ccc(F)cc1)NCc1ccc2c(c1)OCO2 (stereo not drawn)	none
O=c1[nH]c(SCc2cccc(Cl)c2)nc2ccccc12	none
O=C(NNC(=O)c1n[nH]c2ccccc12)c1ccccc1	none
N#CCCN(C(=O)COC(=O)c1cc(=O)[nH]c2ccccc12)c1ccccc1	none
COC(=O)/C=C1\OC(c2ccccc2)=CC1=O	tim10-1 inh 41.6, TIM10 inh 40.4 | tim10-1 confirm inactive | TIM10 conf 32.0
O=C(COc1ccc(/C=N/NS(=O)(=O)c2ccccc2)cc1)NCc1ccccc1	none
O=C(c1ccccc1Oc1ccc(C(F)(F)F)cc1[N+](=O)[O-])N1CCOCC1	none
COc1ccccc1OCC(=O)Nc1ccncc1	none
S=c1[nH]nc(CSc2nc3ccccc3s2)n1C1CCCCC1	tim10-1 inh 47.4, TIM10 inh 49.4 | tim10-1 confirm 42.5 | TIM10 conf inactive
O=C(/C=C/c1ccccc1)CC(=O)c1ccccc1O	none
C=CCSc1nc2ccccc2n1C(=O)/C=C/c1cc(OC)c(OC)c(OC)c1	tim10-1 inh 45.5, TIM10 inh 42.8 | tim10-1 confirm 49.5 | TIM10 conf 40.9
COc1ccc(C(=O)Nc2ccc(S(=O)(=O)N3CCCCC3)cc2)cc1	tim10-1 inh 48, TIM10 inh 61 | tim10-1 confirm 64 | TIM10 conf 62
CCC(CO)Nc1ncnc2c1cnn2-c1ccc(Cl)cc1 (stereo not drawn)	none
O=C(O)c1ccccc1C(=O)c1ccc2c(c1)CCC2	none
O=C(OCC(=O)c1c[nH]c2ccccc12)c1ccc([N+](=O)[O-])s1	tim10-1 inh 40.3, TIM10 inh 72.9 | tim10-1 confirm 52.6 | TIM10 conf 84.2
Cc1ccc2ccccc2c1COC(=O)c1nonc1N	tim10-1 inh 43, TIM10 inh 50 | tim10-1 confirm 43 | TIM10 conf 50
Cc1ccc(OC(F)F)c(NC(=O)Nc2cccc(C(F)(F)F)c2)c1	tim10-1 inh 46.8, TIM10 inh 50.9 | tim10-1 confirm 44.8 | TIM10 conf 57.7
C=CCn1c(=O)c2ccccc2n2c(SCc3c(C(=O)OCC)oc4ccccc34)nnc12	tim10-1 inh 41, TIM10 inh 42 | tim10-1 confirm 38 | TIM10 conf inactive
CCOC(=O)C(C(=O)OCC)C(Nc1cccc(Br)c1)c1ccccc1 (stereo not drawn)	tim10-1 inh 55.1, TIM10 inh 52.9 | tim10-1 confirm 37.0 | TIM10 conf 42.9
O=C(NCCCNC(=O)c1ccccn1)c1ccc(Cl)cc1	none
CC(C)(C)c1ccccc1NC(=S)NC1CCCCC1	tim10-1 inh 43, TIM10 inh 45 | tim10-1 confirm inactive | TIM10 conf 32
CN(CC(=O)O/N=C(\N)c1ccccn1)S(=O)(=O)c1ccc(Br)cc1	none
